Published values from different studies.
Protocols differ between the studies behind these lines.
ADRB2: Beta-2 adrenergic receptor (ADRB2, Homo sapiens, UniProt P07550)

CC(Cc1ccc2c(c1)OCO2)NCC(O)c1ccc(O)c(O)c1 (stereo not drawn)  EC50 (ADRB2; β-arrestin recruitment; agonist): 0.00631 µM
CCC1(COCc2ccccc2F)CCC(C)(C)O1 (stereo not drawn)  EC50 (ADRB2; calcium signal; agonist; fluorescence): 17 µM
NCC(O)c1ccc(O)c(O)c1F (stereo not drawn)  Ki (Beta-2 adrenergic receptor (ADRB2, Homo sapiens, UniProt P07550, N293A); ligand displacement; radioligand; cell membranes): 319 µM
CCOc1ccccc1OCCN[C@H](C)Cc1ccc(OC)c(S(N)(=O)=O)c1  IC50 (ADRB2; ligand displacement; radioligand): 2.2 µM
CC(N)Cc1c[nH]c2ccc(OCc3cccs3)cc12 (stereo not drawn)  IC50 (ADRB2; ligand displacement; radioligand; cell membranes): 9.42 µM
C[C@H](N)Cn1ncc2ccc3c(c21)CCCO3  EC50 (ADRB2; cAMP; agonist): > 100 µM
NCC(O)c1cc(O)c(O)cc1F (stereo not drawn)  Ki (Beta-2 adrenergic receptor (ADRB2, Homo sapiens, UniProt P07550, N293Q); ligand displacement; radioligand; cell membranes): 3330 µM
CN1CCC(=C2c3ccccc3CCc3sccc32)CC1  IC50 (ADRB2; ligand displacement; radioligand): 5.8 µM
COc1ccc(OC)c(C(O)C(C)N)c1 (stereo not drawn)  IC50 (ADRB2; ligand displacement; radioligand; cell membranes): 12.3 µM
